These results are taken from ChEMBL document CHEMBL5653608 (Br J Pharmacol, 2011).

Test [1] in a line: Induction of relaxation in nifedipine-induced carbachol pre-contracted rings of Beagle dog bronchioles incubated for 1 hr relative to control. The class given is functional, Canis lupus familiaris, Bronchiole. More on the design: scale not given: the % may be the effect or the level left. In outline:
(§1)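 Beagle bronchiole rings held at 1 g tension in Krebs at 37°C (with propranolol and phentolamine), primed with 80 mM KCl. Rings were precontracted with 1 µM carbachol, then antagonist (3–100 nM) or vehicle was equilibrated for 1 h. Cumulative PGE2 relaxation curves followed, with final 10 µM nifedipine defining maximal relaxation. KB by the Lew and Angus method.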

The nature of test [2]: Induction of relaxation in forskolin-induced carbachol pre-contracted C57BL/6 mouse trachea incubated for 30 mins. The class given is functional, tissue-based. In short, it runs like this: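 Male C57BL/6 tracheal rings at 0.35 g tension in Krebs (95% O2/5% CO2, 37°C). Rings were precontracted with 10 µM carbachol before cumulative half-log PGE2 (0.1 nM–30 µM). Curves were repeated in the same ring after 30 min with 3 nM antagonist or DMSO, and 10 µM forskolin set maximal relaxation. pKB = log(CR−1) − log[B].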

Test [3] can be described thus: Induction of relaxation in […] C57BL/6 mouse trachea at 0.1 to 30 uM incubated for 30 mins relative to control (reference value: 21.6 +/- 8.8%). In kind it is functional. More on the design: scale not given: the % may be the effect or the level left. The note with it: dose 0.1-30 µM, 0.5 h.
The nature of test [4]: Induction of relaxation in nifedipine-induced carbachol pre-contracted rings of Beagle dog bronchioles incubated for 1 hr. In kind it is functional, tissue-based, Canis lupus familiaris, Bronchiole. In short, it runs like this: as §1
Test [5] in a line: Inhibition of EFS-induced contraction of human myometrium incubated for 60 mins. In kind it is functional, tissue-based. In short, it runs like this: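 Human myometrial strips (donors aged 24–76) in a 15 mL Krebs bath at 37°C, under EFS at 15 V, 1.5 ms pulses, 10 s every 100 s, at a submaximal 15 Hz. Antagonist (10 or 100 nM) or vehicle was equilibrated for 60 min. Cumulative butaprost (0.1 nM–10 µM) or PGE2 (0.1 nM–3 µM) was given for at least five EFS responses per concentration. pKB was calculated from same-donor concentration ratios.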

The structures appear in SMILES notation.

Turning to `CCCCC[C@H](O)/C=C/[C@H]1[C@H](O)CC(=O)[C@@H]1C/C=C\CCCC(=O)O` [DINOPROSTONE], the Activity in test [1] is recorded as 82%; in test [3], 65.4%. The EC50 turned out to be 133 nM in test [2] and 90 nM in test [4]. This compound gave an IC50 in test [5] of 17.3 nM.

As a reminder, the EC50 is the concentration giving half of the maximal effect. One may read the IC50 as the concentration that gives 50% inhibition.
